What is called inhibition is the drop in the measured response relative to a control, in per cent. What is called IC50 is the concentration needed to halve the response being measured.

In series [1] the test system is HeLa. Description: Inhibition of mTORC1 in human HeLa cells assessed as reduction in 4E-BP1 phosphorylation at Ser65 residues at 0.5 to 1 uM by Western blot analysis. Type of series: cell-based. The procedure, abridged: (§1)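 Cells treated with the indicated concentrations, then whole-cell lysates immunoblotted. mTORC1 activity read as S6 and 4E-BP1 phosphorylation; mTORC2 activity read as AKT Ser473 phosphorylation. Blocking in 5% skim milk, primary antibodies at 4 °C overnight, peroxidase-conjugated secondary, ECL detection.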
(A western blot detects proteins with antibodies after separation by electrophoresis.)

The test system of series [2] is MDA-MB-231. Description: Induction of autophagy in human MDA-MB-231 cells assessed as increase in LC3-2 level at 0.25 to 0.5 uM after 48 hrs by Western blot analysis. Type of series: functional, cell-based. The procedure, abridged: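 Cells treated with test agents at several concentrations for 2 days (48 h). LC3B-II detected by Western blot on lysates, with β-actin as internal control. Membranes blocked in 5% skim milk, primary antibodies at 4 °C overnight, peroxidase-conjugated anti-mouse or anti-rabbit IgG secondary, ECL detection.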

Series [3] addresses DNA-dependent protein kinase catalytic subunit (Homo sapiens, UniProt P78527). Description: Inhibition of full length recombinant human DNA-PK.
In series [4] the test system is HeLa. Kind of series: Growth inhibition of human HeLa cells after 72 hrs by CCK8 assay. Type of series: functional, cell-based. An outline of the steps: (§2)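 Cells were seeded at 2000–3000 per well and grown 24 h in serum-containing medium. They were then exposed to serially diluted compound for 72 h at 37 °C, 5% CO2. CCK8 reagent was added for 1–4 h and absorbance read at 450 nm. Inhibition = (AC − AS)/(AC − Ab) × 100%. IC50 is the average of at least three independent determinations.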
On the technique in general: Tetrazolium assays rely on reduction of a dye to a coloured formazan, in cell work by metabolically active cells.

Series [5] in a line: Protein binding in human plasma at 4 uM after 4 hrs by equilibrium dialysis method. To be noted: read-out: PPB (converted). Type of series: ADME, cell-free. The procedure, abridged:
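Plasma protein binding measured in rabbit and human plasma with compound at 4 μM over a 4 h period; result given as percent bound.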
(In general: Equilibrium dialysis compares concentrations on both sides of a semipermeable membrane.)

Series [6] has as its system PI3-kinase p110-alpha/p85-alpha (Homo sapiens), P27986+P42336 [H1047R]. Description: Inhibition of full length recombinant human p85alpha/PI3K p110alpha H1047R mutant at 1 uM relative to control. An outline of the steps:
(§3)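 Eurofins KinaseProfiler panel with compound at a single 1 μM concentration. ATP at the Km of each kinase. Result is % inhibition, mean of two independent experiments.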

Series [7] concerns Rattus norvegicus. Description: Apparent volume of distribution at steady state in Sprague-Dawley rat at 20 mg/kg, po administered as single dose by HPLC analysis. Type of series: ADME, organism-based. To be noted: in vivo. The procedure, abridged: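 Rats fasted overnight, then given one 20 mg/kg dose either iv or po. Blood was collected and centrifuged at once to obtain plasma. Plasma drug levels were measured by HPLC, and PK parameters were derived from the concentration-time data.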

The test system of series [8] is T47D. Kind of series: Antitumor activity against human T47D cells xenografted in BALB/c nude mouse assessed as decrease in tumor growth at 60 mg/kg, po administered via gavage after 3 weeks relative to control. The following applies: 504 h, read-out: TGI. Type of series: functional.
Series [9] has as its target PI3K p110 beta/p85 beta (Mus musculus) (UniProt Q8BTI9+O08908). Kind of series: Inhibition of full length recombinant mouse PI3K p110beta/p85beta at 1 uM relative to control. Type of series: protein-complex assay. The procedure, abridged: as §3
Series [10] addresses PI3-kinase p110-alpha/p85-alpha (Homo sapiens) (UniProt P27986+P42336). Description: Inhibition of full length recombinant human PI3K p110alpha/p85alpha at 1 uM relative to control. Type of series: protein-complex assay. The procedure, abridged: as §3
Series [11] has as its system T47D. Kind of series: Induction of autophagy in human T47D cells assessed as increase in LC3-2 puncta level at 0.25 to 0.5 uM after 48 hrs by immunofluorescence staining based microscopic analysis. Type of series: functional, cell-based. The procedure, abridged: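 Cells seeded on glass coverslips in complete 1640 or DMEM and incubated with inhibitors at different concentrations for 48 h. Fixed in 4% paraformaldehyde, permeabilized with 0.15% Triton X-100, blocked in 4% BSA/PBS for 1 h at room temperature. Anti-LC3B (1:200) overnight, then FITC-conjugated secondary, DAPI nuclear stain. LC3B-II puncta viewed by fluorescence microscopy.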

The species entered for series [12] is Mus musculus. Kind of series: Inhibition of full length recombinant mouse PI3K p85alpha/p110alpha E545K mutant at 1 uM relative to control. The procedure, abridged:
as §3

Series [13] relates to Mus musculus. Kind of series: Down regulation of 4E-BP1 phosphorylation at Ser65 residues in human T47D cells xenografted in BALB/c nude mouse administered via oral gavage after 3 weeks by hematoxylin and eosine staining based light microscopic assay. Type of series: functional, cell-based. An outline of the steps: (§4)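 Tumours from the oral 3-week T-47D xenograft study were formalin-fixed, paraffin-embedded and cut into 5 μm sections. Sections were deparaffinized, rehydrated and incubated overnight at 4 °C with phospho-specific primary antibody at 1:100. Biotin secondary was applied for 1 h at room temperature, then ABC-peroxidase/DAB with hematoxylin counterstain. Sections were viewed by light microscopy.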

Series [14] has as its system Mus musculus. Description: Down regulation of AKT phosphorylation at Ser473 residues in human T47D cells xenografted in BALB/c nude mouse administered via oral gavage after 3 weeks by hematoxylin and eosine staining based light microscopic assay. Type of series: functional, cell-based. An outline of the steps: as §4
For series [15], the system named is MDA-MB-231. Kind of series: Cell cycle arrest in human MDA-MB-231 cells assessed as decrease in S-phase at 0.25 to 0.5 uM after 24 hrs by propidium iodide-staining based flow cytometric analysis. Type of series: functional. An outline of the steps: (§5)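 Cells were seeded at 5 × 10^5 cells/mL. At 24 h after plating they were treated with increasing concentrations for 24 h, washed in PBS, and fixed in ice-cold 70% ethanol for at least 24 h. They were stained with propidium iodide plus RNase A for 30 min at 37 °C and analysed by flow cytometry for phase distribution.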

The species named for series [16] is Homo sapiens. Kind of series: Inhibition of mTORC1 in human MDA-MB-231 cells assessed as reduction in 4E-BP1 phosphorylation at Thr37/46 residues at 0.25 to 0.5 uM by Western blot analysis. Type of series: cell-based. An outline of the steps: as §1
Series [17] relates to T47D. Kind of series: Growth inhibition of human T47D cells after 72 hrs by CCK8 assay. Type of series: functional, cell-based. The procedure, abridged: as §2
The subject of series [18] is HeLa. Description: Induction of autophagy in human HeLa cells assessed as increase in LC3-2 level at 1 to 2 uM after 48 hrs by Western blot analysis. Type of series: functional, cell-based. The procedure, abridged:
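Cells were treated for 48 h (2 days) with varying concentrations. Whole-cell lysates were immunoblotted for LC3B-II with β-actin as the internal control. Membranes were blocked in 5% skim milk, incubated with primary antibody overnight at 4 °C, then with peroxidase-conjugated secondary, and developed by ECL.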

Series [19] is filed under the species Homo sapiens. Description: Inhibition of mTORC1 in human SiHa cells assessed as reduction in 4E-BP1 phosphorylation at Ser65 residues at 0.25 to 0.5 uM by Western blot analysis. Type of series: cell-based. The procedure, abridged: as §1
For series [20], the system named is MCF7. Description: Cell cycle arrest in human MCF7 cells assessed as decrease in S-phase at 0.25 to 0.5 uM after 24 hrs by propidium iodide-staining based flow cytometric analysis. Type of series: functional. An outline of the steps:
as §5

Series [21] is filed under the species Homo sapiens. Description: Inhibition of mTORC1 in human T47D cells assessed as reduction in 4E-BP1 phosphorylation at Thr37/46 residues at 0.25 to 0.5 uM by Western blot analysis. Type of series: cell-based. An outline of the steps:
as §1

Series [22] has as its system HeLa. Kind of series: Induction of autophagy in human HeLa cells assessed as increase in LC3-2 puncta level after 48 hrs by immunofluorescence staining based microscopic analysis. Type of series: functional, cell-based. An outline of the steps: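 Cells were grown on glass coverslips and exposed to inhibitor for 48 h. They were fixed in 4% paraformaldehyde, permeabilized with 0.15% Triton X-100 and blocked in 4% BSA/PBS for 1 h. Anti-LC3B was applied overnight at 1:200, followed by FITC secondary and DAPI nuclear stain. LC3B-II puncta were counted by fluorescence microscopy.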

The structures appear in SMILES notation. Activity calls are given as the source filed them. The calls are words filed in the database; no cut-off is given here.

DNA-dependent protein kinase catalytic subunit, sequence (P78527 whole entry): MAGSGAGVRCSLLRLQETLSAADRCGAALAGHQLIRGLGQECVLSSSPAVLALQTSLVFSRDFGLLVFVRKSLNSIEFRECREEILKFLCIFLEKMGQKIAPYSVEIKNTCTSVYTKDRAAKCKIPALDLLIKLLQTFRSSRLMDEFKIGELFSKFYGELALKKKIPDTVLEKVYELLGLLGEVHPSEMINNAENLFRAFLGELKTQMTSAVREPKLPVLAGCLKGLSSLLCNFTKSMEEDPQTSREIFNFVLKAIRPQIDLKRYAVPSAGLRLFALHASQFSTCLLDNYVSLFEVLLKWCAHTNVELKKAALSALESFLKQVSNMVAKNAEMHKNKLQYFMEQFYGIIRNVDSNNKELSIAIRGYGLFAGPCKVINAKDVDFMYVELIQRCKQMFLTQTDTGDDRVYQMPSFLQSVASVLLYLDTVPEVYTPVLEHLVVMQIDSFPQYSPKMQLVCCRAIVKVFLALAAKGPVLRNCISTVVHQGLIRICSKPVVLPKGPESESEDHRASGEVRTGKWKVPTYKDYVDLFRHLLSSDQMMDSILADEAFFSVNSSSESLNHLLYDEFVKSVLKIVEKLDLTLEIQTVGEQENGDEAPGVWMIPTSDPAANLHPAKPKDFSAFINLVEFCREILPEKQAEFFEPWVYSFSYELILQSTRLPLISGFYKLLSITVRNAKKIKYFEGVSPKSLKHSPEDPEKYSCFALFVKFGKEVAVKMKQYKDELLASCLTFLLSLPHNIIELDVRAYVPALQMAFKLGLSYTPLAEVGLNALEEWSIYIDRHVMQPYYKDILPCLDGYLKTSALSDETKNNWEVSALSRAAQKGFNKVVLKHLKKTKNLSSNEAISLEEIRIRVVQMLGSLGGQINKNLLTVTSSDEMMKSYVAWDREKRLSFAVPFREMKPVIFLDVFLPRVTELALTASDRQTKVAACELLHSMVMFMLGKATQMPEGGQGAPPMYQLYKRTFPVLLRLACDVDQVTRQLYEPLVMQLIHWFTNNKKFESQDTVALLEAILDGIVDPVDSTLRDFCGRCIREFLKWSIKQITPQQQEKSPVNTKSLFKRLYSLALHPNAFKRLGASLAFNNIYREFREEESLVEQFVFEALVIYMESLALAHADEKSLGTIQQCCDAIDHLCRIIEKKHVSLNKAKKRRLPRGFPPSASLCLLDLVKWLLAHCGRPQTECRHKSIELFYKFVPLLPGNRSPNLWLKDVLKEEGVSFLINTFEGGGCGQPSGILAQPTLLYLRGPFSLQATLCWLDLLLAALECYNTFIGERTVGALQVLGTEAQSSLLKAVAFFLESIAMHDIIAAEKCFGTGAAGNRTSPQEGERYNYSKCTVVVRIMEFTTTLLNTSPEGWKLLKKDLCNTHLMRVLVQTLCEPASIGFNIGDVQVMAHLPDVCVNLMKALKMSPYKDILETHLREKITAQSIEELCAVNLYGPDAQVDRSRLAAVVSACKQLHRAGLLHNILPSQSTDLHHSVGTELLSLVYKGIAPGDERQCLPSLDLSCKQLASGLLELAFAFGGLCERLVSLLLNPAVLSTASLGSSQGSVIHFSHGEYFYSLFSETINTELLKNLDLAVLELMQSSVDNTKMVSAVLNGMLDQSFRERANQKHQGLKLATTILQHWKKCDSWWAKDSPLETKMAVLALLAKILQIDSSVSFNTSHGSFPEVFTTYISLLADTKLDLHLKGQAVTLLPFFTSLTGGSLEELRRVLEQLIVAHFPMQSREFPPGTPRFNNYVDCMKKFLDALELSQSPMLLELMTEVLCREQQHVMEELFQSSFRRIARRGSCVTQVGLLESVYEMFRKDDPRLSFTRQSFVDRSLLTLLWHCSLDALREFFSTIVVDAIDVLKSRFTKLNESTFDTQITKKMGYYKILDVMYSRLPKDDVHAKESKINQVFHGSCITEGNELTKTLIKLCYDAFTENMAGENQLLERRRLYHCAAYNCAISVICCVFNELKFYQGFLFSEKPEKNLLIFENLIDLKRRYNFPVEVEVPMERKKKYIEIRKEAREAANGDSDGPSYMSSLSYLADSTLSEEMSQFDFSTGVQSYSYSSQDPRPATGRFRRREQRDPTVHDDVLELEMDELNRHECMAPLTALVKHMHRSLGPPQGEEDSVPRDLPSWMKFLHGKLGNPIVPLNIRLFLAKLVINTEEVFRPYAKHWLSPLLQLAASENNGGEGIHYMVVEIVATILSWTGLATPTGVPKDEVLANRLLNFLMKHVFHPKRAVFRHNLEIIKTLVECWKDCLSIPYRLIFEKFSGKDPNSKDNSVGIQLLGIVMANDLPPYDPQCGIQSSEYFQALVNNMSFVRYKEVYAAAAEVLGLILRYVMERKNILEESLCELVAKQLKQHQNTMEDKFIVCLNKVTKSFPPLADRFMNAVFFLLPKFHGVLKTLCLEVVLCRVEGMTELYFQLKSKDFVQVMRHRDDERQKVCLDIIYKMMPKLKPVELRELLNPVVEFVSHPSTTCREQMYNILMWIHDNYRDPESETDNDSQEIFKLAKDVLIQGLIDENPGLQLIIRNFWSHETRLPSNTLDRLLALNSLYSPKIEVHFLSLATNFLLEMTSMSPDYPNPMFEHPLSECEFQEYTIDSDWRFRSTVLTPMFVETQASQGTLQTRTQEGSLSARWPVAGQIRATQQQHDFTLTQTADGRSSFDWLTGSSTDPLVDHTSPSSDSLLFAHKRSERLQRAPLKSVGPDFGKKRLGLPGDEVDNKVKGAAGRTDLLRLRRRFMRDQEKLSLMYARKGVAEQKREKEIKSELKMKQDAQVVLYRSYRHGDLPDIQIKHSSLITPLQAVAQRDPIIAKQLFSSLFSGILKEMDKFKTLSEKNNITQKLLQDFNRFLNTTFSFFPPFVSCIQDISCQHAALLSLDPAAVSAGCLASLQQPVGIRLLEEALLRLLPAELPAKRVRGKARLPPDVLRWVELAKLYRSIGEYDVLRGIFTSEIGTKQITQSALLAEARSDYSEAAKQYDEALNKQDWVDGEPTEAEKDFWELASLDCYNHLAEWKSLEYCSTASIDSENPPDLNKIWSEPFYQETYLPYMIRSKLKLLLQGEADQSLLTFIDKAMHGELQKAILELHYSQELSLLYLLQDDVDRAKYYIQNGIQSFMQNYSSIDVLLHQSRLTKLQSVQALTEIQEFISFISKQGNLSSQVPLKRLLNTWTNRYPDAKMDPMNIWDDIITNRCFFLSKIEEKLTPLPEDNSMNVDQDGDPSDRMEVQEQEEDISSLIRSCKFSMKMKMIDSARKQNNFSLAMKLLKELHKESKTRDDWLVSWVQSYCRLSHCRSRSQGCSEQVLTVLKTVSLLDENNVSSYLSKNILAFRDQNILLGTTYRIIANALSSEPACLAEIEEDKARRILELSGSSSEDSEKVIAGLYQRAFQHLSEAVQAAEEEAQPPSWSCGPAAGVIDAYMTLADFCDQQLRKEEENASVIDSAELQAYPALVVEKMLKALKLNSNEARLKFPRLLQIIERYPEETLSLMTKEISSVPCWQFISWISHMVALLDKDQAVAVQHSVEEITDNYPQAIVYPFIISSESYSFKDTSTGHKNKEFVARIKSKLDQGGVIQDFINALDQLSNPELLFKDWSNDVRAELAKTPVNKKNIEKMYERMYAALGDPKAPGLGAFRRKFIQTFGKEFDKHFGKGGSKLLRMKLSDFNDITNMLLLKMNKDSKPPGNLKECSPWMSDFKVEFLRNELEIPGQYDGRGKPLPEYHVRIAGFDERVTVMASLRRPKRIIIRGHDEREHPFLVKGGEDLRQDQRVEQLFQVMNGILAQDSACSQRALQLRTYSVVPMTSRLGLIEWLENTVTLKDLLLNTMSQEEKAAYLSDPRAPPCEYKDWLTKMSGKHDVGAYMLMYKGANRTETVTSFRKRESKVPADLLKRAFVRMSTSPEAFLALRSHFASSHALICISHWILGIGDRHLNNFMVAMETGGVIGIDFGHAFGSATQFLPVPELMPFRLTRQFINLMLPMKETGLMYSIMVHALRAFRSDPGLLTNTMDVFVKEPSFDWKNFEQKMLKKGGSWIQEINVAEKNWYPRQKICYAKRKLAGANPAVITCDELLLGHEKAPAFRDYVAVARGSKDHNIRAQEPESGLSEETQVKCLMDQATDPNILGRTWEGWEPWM

For the compound `N#CCN1CCC(n2c(=O)cnc3cnc4ccc(-c5ccc(N)nc5)cc4c32)CC1`, the inhibition result in series [1], in [16], in series [19] and in series [21] was “Active” in each case. Further, the result in series [2], in series [11], in [15], in [18] and in series [20] was Active. Further, the results for the IC50 in series [3], in series [4] and in series [17] were 26 nM, 441 nM and 205 nM, respectively. Also, the fraction unbound at 4 h, 4 µM in series [5] was 0.36. Further, the inhibition in series [6] was determined as 2%; in series [9] it was 8%; in [10] it was 10%; in series [12], 9%. Also, the “Vdss(app)” value in series [7] was determined as 21.79 L/kg. The inhibition in vivo at 60 mg/kg in series [8] worked out at 83.7%. Further, the Activity entry in [13], in series [14] and in series [22] was “Dose-dependent effect” in each case.

For the origin of these results see ChEMBL document CHEMBL4020823, “Highly Selective, Potent, and Oral mTOR Inhibitor for Treatment of Cancer as Autophagy Inducer” (J Med Chem, 2018).
